This is a sample that favours compounds with a hit; in the whole collection about 2.9% have one here.
HTRA1 inh = HTRA1 (human) protease inhibition. Q92743. recombinant HTRA1, FP-rhodamine activity-based probe, fluorescence polarization. inhibition, % at 5.96 µM. 340,000 compounds, 0.5% hits; in the data active means inhibition above about 36%;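 further: 0% = enzyme with DMSO and 100% = wells lacking enzyme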
Target sequence (Q92743 whole entry, looked up): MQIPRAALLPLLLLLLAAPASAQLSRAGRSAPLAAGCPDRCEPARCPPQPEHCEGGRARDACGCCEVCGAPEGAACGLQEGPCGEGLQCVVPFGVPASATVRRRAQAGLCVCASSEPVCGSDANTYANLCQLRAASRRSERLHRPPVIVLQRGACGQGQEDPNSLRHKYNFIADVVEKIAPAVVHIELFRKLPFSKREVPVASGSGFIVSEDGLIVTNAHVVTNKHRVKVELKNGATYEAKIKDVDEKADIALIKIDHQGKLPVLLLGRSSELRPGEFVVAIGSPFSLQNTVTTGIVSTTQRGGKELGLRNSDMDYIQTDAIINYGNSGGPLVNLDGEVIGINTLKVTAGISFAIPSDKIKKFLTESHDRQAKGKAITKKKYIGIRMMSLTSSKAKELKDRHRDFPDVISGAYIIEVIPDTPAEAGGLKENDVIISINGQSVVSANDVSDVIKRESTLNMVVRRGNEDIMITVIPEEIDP
ATG4B inhibitor = blocks human ATG4B protease cleavage of LC3 substrate | ATG4B cleavage of LC3-PLA2, NBD-HPC fluorescence, 1 h | AID 504462 | 340,000 compounds, 0.51% hits | inhibition, % at 8.33 µM; in the data active means inhibition above about 40%
TCR-CD3 inh = blocks the human TCR-CD3 interaction. inhibition, % at 9.4 µM. TAMRA-labeled TCR probe fluorescence, biochemical. 360,000 compounds, 0.37% hits. AID 651800; in the data active means inhibition above about 19%;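 further: recombinant mutant TCR 2C K166C tagged with TAMRA read by polarization; 0% = receptor in buffer alone and 100% = receptor with positive control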
ABHD4 inh = ABHD4 (mouse) inhibition, primary FP screen; 370,000 compounds, 0.54% hits; purified mABHD4, FP-Rh probe fluorescence polarization; inhibition, % at 8.92 µM; Q8VD66;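 active means inhibition exceeding the mean over every tested compound plus 3 SD, cut at about 30% in these data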;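 further: 0% = plate median of compound wells and 100% = S159A mutant with DMSO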
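assay system = mABHD4 protein | compound dosing = single nominal dose of 8.92 µM, 0.89% DMSO final | read-out basis = percent inhibition of probe binding, normalized to plate controls | schedule = Enzyme–compound pre-incubation 45 min, then probe 60 min, both 25 °C | detection = fluorescence polarization, excitation 525 nm, emission 598 nm, BODIPY TMR filters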
PRMT1 FP inh = inhibitors of human PRMT1 | Q99873 | recombinant PRMT1, activity-based probe fluorescence polarization | inhibition, % at 2.79 µM | 370,000 compounds, 1.3% hits;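 active means inhibition above about 21% made by adding two undisclosed values, limit read from the data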
SIAE inh = human SIAE inhibition, primary screen; inhibition, % at 9.66 µM; SIAE FP-Rh probe binding, fluorescence polarization; 370,000 compounds, 0.69% hits;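 active means inhibition above a cutoff: mean of compounds within the control limits plus 3 SD of those, cut at about 17% in these data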;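 further: 0% = plate median of compound wells and 100% = probe without SIAE protein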
ATG4B confirm = ATG4B (human) inhibition, single-dose confirmed | shares compounds with ATG4B inhibitor | ATG4B protease fluorescent substrate cleavage assay | inhibition, % at 8.33 µM | 320 compounds, 92% hits | AID 504757; in the data active means inhibition above about 39%
PLA2 ctr = counter-screen for ATG4B inhibitors: human phospholipase A2. 1,600 compounds, 66% hits. shares compounds with ATG4B inhibitor. purified PLA2, NBD-C6-HPC fluorescence, 45 min. inhibition, % at 8.33 µM. AID 588402; in the data active means inhibition above about 50%
* marks the source's active call; other numbers are inactive results; nt = not tested or not shown.

SMILES	HTRA1 inh	ATG4B inhibitor	TCR-CD3 inh	ABHD4 inh	PRMT1 FP inh	SIAE inh	PLA2 ctr	others
COc1ccc([N+](=O)[O-])c(S(=O)(=O)c2ccc(Cl)cc2)n1	4.7	3.3	5.7	0.2	20.8	3.6	nt
COC(=O)c1cc2c(c3c4cc(C)ccc4n(S(=O)(=O)c4cccc(C)c4)c13)C(=O)N(Cc1ccc(C(F)(F)F)cc1)C2	nt	nt	4.9	0.1	1.7	-6.9	nt
Cc1ccc(S(=O)(=O)/C(C#N)=C/c2c(N3CCN(C)CC3)nc3c(C)cccn3c2=O)cc1	-2.6	49.6*	-4.2	3.6	15.0	-5.3	58.9*
Cc1ccc(-c2csc(NC(=O)c3cccc(C)c3)c2C(=O)O)cc1	-40.1	44.6*	4.2	-16.4	3.0	-5.9	51.8*
CC(C)(C)c1ccc(-c2nc(C#N)c(N3CCC(C(N)=O)CC3)o2)cc1	-4.8	56.4*	4.3	-4.5	1.6	3.5	56.1*
CCCCC(=O)N/N=C/c1ccc(-c2ccc([N+](=O)[O-])cc2)o1	0.4	-3.4	0.8	-0.3	-2.5	2.2	nt
Cc1cc(C)cc(NC(=O)NC2CCN(S(=O)(=O)c3ccc(F)cc3)CC2)c1	nt	nt	nt	1.1	1.9	4.0	nt
O=C(NCc1cccc(Cl)c1)NCc1cccc(Cl)c1	-3.9	72.6*	-5.4	-5.2	2.2	-3.2	76.6*
O=c1[nH]c(NNC(=S)NCc2ccccc2)nc2c1C1(CCCCC1)Cc1ccccc1-2	-81.0	71.8*	0.5	-55.9	0.1	-71.3	79.5*
O=C(NCCc1c[nH]c2ccccc12)OCc1cn(Cc2ccccc2Cl)nn1	nt	nt	nt	-0.3	0.7	-0.1	nt
CC1CN=C(c2cccn2Cc2ccc(F)cc2Cl)O1 (centres undefined)	-0.1	42.8*	9.8	-6.7	-2.9	-3.3	52.6*
CC(=O)N(C)c1ccc(NC(=S)NC(=O)/C=C/c2ccco2)cc1	0.0	-2.1	12.3	5.3	6.3	0.2	nt
CC(NS(=O)(=O)c1ccc2c(c1)OCCO2)c1ccccc1 (centres undefined)	2.9	-5.7	-3.7	-1.3	-2.4	-6.9	nt
N#Cc1c(NC(=O)c2ccccc2)sc2c1CCCCC2	-5.4	11.3	0.5	-14.7	-0.5	-5.0	nt
Cc1cccc(C)c1OCc1cc(C(=O)N2CC3C[C@@H]4CC2C[C@H](C3)C4)no1	-22.8	51.8*	2.7	2.5	-1.2	0.8	68.8*
O=C(Cc1ccc2c(c1)OCO2)N1CCC(n2nc(-c3ccccc3)oc2=O)CC1	nt	nt	nt	-0.7	-4.5	3.2	nt
CC/C(=N\Nc1ccccc1[N+](=O)[O-])c1ccc(O)cc1	nt	26.7	6.5	40.0*	2.0	8.1	nt
COc1ccc(C(=O)NNC(=O)c2ccc3ccccc3c2)cc1	-0.3	-15.0	4.6	-3.0	0.3	-4.1	nt
CCn1c(SCC(=O)c2ccc(-c3ccccc3)cc2)nnc1-c1ccc(C(C)(C)C)cc1	nt	nt	nt	7.2	0.8	1.7	nt
Cc1[nH]c2ccccc2c1/C=N/Nc1cccc(C(=O)O)c1	17.6	1.5	11.7	33.6*	5.1	6.9	nt
CC(C)(C)c1cc(C(=O)NNc2cc(C(F)(F)F)ccc2Cl)n(Cc2ccccc2)n1	-35.0	42.8*	1.4	-68.7	14.2	-29.5	63.1*
COC(=O)[C@]12C[C@H](CC(=O)NCc3cccc(C(F)(F)F)c3)C(=O)N(Cc3ccccc3)C1=C[C@H](COCc1ccccc1)O[C@@H]2C	nt	nt	nt	-7.1	0.9	8.5	nt
O=C(C1CCC1)n1ccc2ccc(-c3ccc4ccn(Cc5ccccc5)c4c3)cc21	nt	nt	nt	-2.1	-2.6	-3.9	nt
FC(F)(F)Sc1ccc(NC(=S)NCc2ccccc2)cc1	-13.2	73.3*	6.8	-40.2	-0.8	-22.1	81.5*
Cc1cc(C(=O)N/N=C\c2cc(C(C)(C)C)ccc2O)n[nH]1	3.1	46.8*	nt	nt	nt	nt	55.0*
